Laboratory results as given in ChEMBL document CHEMBL4477254, “Synthesis and biological evaluation of some novel triazole hybrids of curcumin mimics and their selective anticancer activity against breast and prostate cancer cell lines” (Bioorg Med Chem Lett, 2016).
In brackets after ≈: the same amount, converted by molar mass. Activity calls are given as the source filed them. The calls are words filed in the database; no cut-off is given here.

Key:
PC-3 [1] = experiment: Cell cycle arrest in human PC3 cells assessed as accumulation at G2/M phase at 4.8 uM after 24 hrs by propidium iodide staining based flow cytometry (reference value: 2.25%); assay type: functional
Procedure, shortened: (§1)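 Cells treated 24 h with test compound, MCF-7 at various concentrations and PC-3 at various concentrations; cells harvested, stained with propidium iodide and acquired by flow cytometry for cell cycle phase distribution.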

HEK293 = experiment: Cytotoxicity against human HEK293 cells assessed as decrease in cell viability after 24 hrs by MTT assay; assay type: cell-based; details: HEK293, 24 h
Procedure, shortened: (§2)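 Cell viability by MTT after 24 h compound exposure; curcumin as standard. IC50 in µM from three independent experiments, expressed as mean ± SE.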

[2] = Elimination rate constant in liver microsomes (unknown origin) at 8 ug/ml measured up to 60 mins by UPLC analysis; assay type: ADME, Microsome
PC-3 [3] = experiment: Induction of apoptosis in human PC3 cells assessed as viable cells at 4.8 uM after 24 hrs by annexin V-FITC/propidium iodide staining based flow cytometry (reference value: 92.24%); assay type: functional; details: PC-3, 24 h, read-out: Activity
Procedure, shortened: (§3)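 MCF-7 cells exposed to 3, 6 or 9 μM and PC-3 cells to 4.8 or 8.8 μM for 24 h, then harvested and dual-stained with Annexin V-FITC/PI and read by flow cytometry. Gates: live AnnexinV⁻/PI⁻, early apoptotic AnnexinV⁺/PI⁻, necrotic AnnexinV⁻/PI⁺.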

PC-3 [4] = experiment: Induction of apoptosis in human PC3 cells assessed as early apoptotic cells at 4.8 uM after 24 hrs by annexin V-FITC/propidium iodide staining based flow cytometry (reference value: 4.44%); assay type: functional; procedure, shortened: as §3
PC-3 [5] = experiment: Induction of apoptosis in human PC3 cells assessed as decrease in live cells after 24 hrs by annexin V-FITC/propidium iodide staining based flow cytometry; assay type: functional, cell-based; procedure, shortened: as §3
DU-145 [6] = experiment: Potency index, ratio of curcumin IC50 to compound IC50 in human DU145 cells; assay type: functional
Procedure, shortened: (§4)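 IC50 came from an MTT viability assay after 24 h compound exposure, with curcumin run as the standard. Values are mean ± SE of three independent experiments. The index is the curcumin IC50 divided by the compound IC50 in the same cell line.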

[7] = Stability of the compound in simulated intestinal fluid assessed as compound remaining after 2 hrs at 37 degC by UPLC analysis; assay type: ADME; details: read-out: Stability
PC-3 [8] = experiment: Cell cycle arrest in human PC3 cells assessed as accumulation at G0/G1 phase at 4.8 uM after 24 hrs by propidium iodide staining based flow cytometry (reference value: 72.73%); assay type: functional; procedure, shortened: as §1
[9] = Stability of the compound in simulated gastric fluid assessed as compound remaining after 1 hr at 37 degC by UPLC analysis; assay type: ADME; details: read-out: Stability
[10] = Stability in rat plasma assessed as compound remaining after 2 hrs at 37 degC by UPLC analysis; assay type: ADME, cell-free; details: read-out: Stability
Procedure, shortened: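 Compound was incubated in plasma, and the percentage remaining intact was calculated at time points up to 2 h.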

PC-3 [11] = experiment: Potency index, ratio of curcumin IC50 to compound IC50 in human PC3 cells; assay type: functional; procedure, shortened: as §4
DU-145 [12] = experiment: Cytotoxicity against human DU145 cells assessed as decrease in cell viability after 24 hrs by MTT assay; assay type: functional, cell-based; details: DU-145, 24 h; procedure, shortened: as §2
PC-3 [13] = experiment: Induction of morphological changes in human PC3 cells at 2.4 to 8.8 uM after 24 hrs by phase contrast microscopy; assay type: functional, cell-based
Procedure, shortened: (§5)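 Cells were exposed to a range of concentrations for 24 h. Cell number and morphology, including detachment from the surface, were assessed by phase-contrast microscopy at 10X magnification.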

PC-3 [14] = experiment: Cytotoxicity against human PC3 cells assessed as decrease in cell viability after 24 hrs by MTT assay; assay type: functional, cell-based; details: PC-3, 24 h; procedure, shortened: as §2
PC-3 [15] = experiment: Decrease in PCNA levels in human PC3 cells at 4.8 to 8.8 uM after 24 hrs by Western blot analysis; assay type: functional, cell-based
Procedure, shortened: (§6)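 MCF-7 or PC-3 cells treated with compound for 24 h, harvested; PCNA, Bax and Bcl-2 protein expression checked by Western blotting.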

[16] = Solubility of the compound in distilled water after 24 hrs by HPLC based shake flask method; assay type: physicochemical
[17] = Protein binding in rat plasma at 8 ug/ml after 15 mins by UPLC based charcoal adsorption method; assay type: ADME, cell-free; details: read-out: PPB (converted)
4T1 [18] = experiment: Cytotoxicity against mouse 4T1 cells assessed as decrease in cell viability after 24 hrs by MTT assay; assay type: functional, cell-based; details: 4T1, 24 h; procedure, shortened: as §2
4T1 [19] = experiment: Potency index, ratio of curcumin IC50 to compound IC50 in mouse 4T1 cells; assay type: functional; procedure, shortened: as §4
MDA-MB-231 [20] = experiment: Cytotoxicity against human MDA-MB-231 cells assessed as decrease in cell viability after 24 hrs by MTT assay; assay type: functional, cell-based; details: MDA-MB-231, 24 h; procedure, shortened: as §2
MDA-MB-231 [21] = experiment: Potency index, ratio of curcumin IC50 to compound IC50 in human MDA-MB-231 cells; assay type: functional; procedure, shortened: as §4
MCF7 [22] = experiment: Cytotoxicity against human MCF7 cells assessed as decrease in cell viability after 24 hrs by MTT assay; assay type: functional, cell-based; details: MCF7, 24 h; procedure, shortened: as §2
MCF7 [23] = experiment: Inhibition of colony formation in human MCF7 cells at 3 to 6 uM incubated for 24 hrs measured till day 7 by crystal violet staining based assay; assay type: functional, cell-based
Procedure, shortened: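 Cells were treated with a range of concentrations for 24 h. The medium was then replaced with complete medium and cells were grown for 7 days. Colonies were stained with 0.1% crystal violet.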

MCF7 [24] = experiment: Induction of morphological changes in human MCF7 cells assessed as decrease in cell number at 1 to 6 uM after 24 hrs by phase contrast microscopy; assay type: functional, cell-based; procedure, shortened: as §5
MCF7 [25] = experiment: Cell cycle arrest in human MCF7 cells assessed as accumulation at S phase at 9 uM after 24 hrs by propidium iodide staining based flow cytometry (reference value: 34.03%); assay type: functional; procedure, shortened: as §1
MCF7 [26] = experiment: Induction of apoptosis in human MCF7 cells assessed as viable cells at 6 uM after 24 hrs by annexin V-FITC/propidium iodide staining based flow cytometry (reference value: 82.63%); assay type: functional; details: MCF7, 24 h, read-out: Activity; procedure, shortened: as §3
MCF7 [27] = experiment: Induction of morphological changes in human MCF7 cells assessed as cell detachment at >6 uM after 24 hrs by phase contrast microscopy; assay type: functional, cell-based; procedure, shortened: as §5
MCF7 [28] = experiment: Cell cycle arrest in human MCF7 cells assessed as accumulation at G2/M phase at 3 uM after 24 hrs by propidium iodide staining based flow cytometry (reference value: 20.30%); assay type: functional; procedure, shortened: as §1
MCF7 [29] = experiment: Induction of apoptosis in human MCF7 cells assessed as necrotic cells at 3 uM after 24 hrs by annexin V-FITC/propidium iodide staining based flow cytometry (reference value: 4.76%); assay type: functional
Procedure, shortened: (§7)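 Apoptosis by Annexin V-FITC/PI dual staining: MCF-7 cells treated 24 h at 3, 6 and 9 µM, then harvested, stained and acquired by flow cytometry; early apoptotic = AnnexinV+/PI−, live = AnnexinV−/PI−, necrotic = AnnexinV−/PI+.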

MCF7 [30] = experiment: Induction of morphological changes in human MCF7 cells at 1 to 6 uM after 24 hrs by phase contrast microscopy; assay type: functional, cell-based; procedure, shortened: as §5
MCF7 [31] = experiment: Increase in Bax expression in human MCF7 cells at 3 to 9 uM after 24 hrs by Western blot analysis; assay type: functional, cell-based; procedure, shortened: as §6
MCF7 [32] = experiment: Induction of apoptosis in human MCF7 cells assessed as necrotic cells at 9 uM after 24 hrs by annexin V-FITC/propidium iodide staining based flow cytometry (reference value: 4.76%); assay type: functional; procedure, shortened: as §7
MCF7 [33] = experiment: Cell cycle arrest in human MCF7 cells assessed as accumulation at S phase at 6 uM after 24 hrs by propidium iodide staining based flow cytometry (reference value: 34.03%); assay type: functional; procedure, shortened: as §1

Row | Compound | IC50 (HEK293) [µM] | Ratio IC50 (DU-145 [6]) | remaining at 2 h [7] [%] | remaining at 1 h [9] [%] | remaining at 2 h [10] [%] | Ratio IC50 (PC-3 [11]) | IC50 (DU-145 [12]) [µM] | IC50 (PC-3 [14]) [µM] | solubility thermodynamic at 24 h [16] [µg/mL] | fraction unbound at 0.25 h, 8 ug/ml [17] | IC50 (4T1 [18]) [µM] | Ratio IC50 (4T1 [19]) | IC50 (MDA-MB-231 [20]) [µM] | Ratio IC50 (MDA-MB-231 [21]) | IC50 (MCF7 [22]) [µM] | also measured
1 | Cc1ccc(/C=C2\CN(Cc3cn(Cc4ccccc4F)nn3)C/C(=C\c3ccc(C)cc3)C2=O)cc1 | > 100 | ≤ 9.5 | 30 | 92 | 90 | <=5.7 | 9.5 | 8.8 | 1.12 (≈ 2.27 µM) | 0.0301 | 18 | <=9.3 | 10 | <=8.3 | 28.7 | Activity (PC-3 [1]): 8.36%; k el at 1 h, 8 ug/ml [2]: 0.000733 s⁻¹; viability at 4.8 µM (PC-3 [3]): 85.3%; Activity (PC-3 [4]): 13.02%; Activity (PC-3 [5]): Dose-dependent effect; Activity (PC-3 [8]): 70.62%; Activity (PC-3 [13]): Active; Activity (PC-3 [15]): Active
2 | O=C1/C(=C/c2ccccc2F)CN(Cc2cn(Cc3ccc(F)cc3)nn2)C/C1=C\c1ccccc1F | 46 | ≤ 9.5 | 65 | 85 | 96 | <=5.7 | 8.7 | 19.4 | 2.08 (≈ 4.16 µM) | 0.188 | 6.4 | <=9.3 | 10 | <=8.3 | 6 | inhibition (MCF7 [23]): Active; Activity (MCF7 [24]): Active; Activity (MCF7 [25]): 62.67%; viability at 6 µM (MCF7 [26]): 50%; Activity (MCF7 [27]): Active; Activity (MCF7 [28]): 25.7%; Activity (MCF7 [29]): 6.18%; Activity (MCF7 [30]): Active; Activity (MCF7 [31]): Active; Activity (MCF7 [32]): 9.22%; Activity (MCF7 [33]): 44.43%
